Results collected from several papers.
Protocols differ between the studies behind these lines.
EGFR L858R: Epidermal growth factor receptor (EGFR, Homo sapiens, UniProt P00533, L858R)
EGFR G719S: Epidermal growth factor receptor (EGFR, Homo sapiens, UniProt P00533, G719S)
EGFR del752-759: Epidermal growth factor receptor (EGFR, Homo sapiens, UniProt P00533, del752-759)
EGFR L861Q: Epidermal growth factor receptor (EGFR, Homo sapiens, UniProt P00533, L861Q)
EGFR A750P/del747-749: Epidermal growth factor receptor (EGFR, Homo sapiens, UniProt P00533, A750P/del747-749)
EGFR: Epidermal growth factor receptor (EGFR, Homo sapiens, UniProt P00533)
EGFR T790M: Epidermal growth factor receptor (EGFR, Homo sapiens, UniProt P00533, T790M)

SMILES | target | test | setting | remaining binding
c1ccc(N2CCN(Cc3nc4ccccc4[nH]3)CC2)nc1 | EGFR L858R | cell-free assay, competition with immobilised ligand | 1 µM | 100%
CN(CCCC(F)(F)F)c1nccc(-c2cnn3ncccc23)n1 | EGFR G719S | binding | 1 µM | 98%
CCC(=O)N[C@@H]1CC[C@H](C(=O)N(C)c2ccc(-c3nc4ccccc4o3)cc2)C1 | EGFR del752-759 | cell-free assay, competition with immobilised ligand | 1 µM | 88%
CN(C)c1nccc(-c2cnn3ncccc23)n1 | EGFR L861Q | binding | 1 µM | 90%
CN1CCN(c2ccc(Nc3nccc(-c4cccc([N+](=O)[O-])c4)n3)cc2C(F)(F)F)CC1 | EGFR L861Q | binding | 10 µM | 96%
O=C(c1ccc(Nc2nccc(-c3cc4ccccc4s3)n2)cc1)N1CCC(N2CCCC2)CC1 | EGFR A750P/del747-749 | binding, competition with immobilised ligand | 1 µM | 100%
Nc1ncc2c(n1)-c1c([nH]c3ccc(C#CC4CC4)cc13)CCCC2 | EGFR G719S | binding, competition with immobilised ligand | 1 µM | 98%
COc1cnc(Nc2cccc(S(N)(=O)=O)c2)nc1N1CCN(c2ccccc2)C(=O)C1 | EGFR del752-759 | binding, competition with immobilised ligand | 1 µM | 100%
c1cncc(-c2cccc(Nc3nccc(NC4CCCCC4)n3)c2)c1 | Epidermal growth factor receptor (EGFR, Homo sapiens, UniProt P00533, del747-752/P753S) | binding, competition with immobilised ligand | 10 µM | 42%
N#Cc1ccc(Nc2ccc3[nH]c(=O)[nH]c3c2)c(Cl)c1 | EGFR del752-759 | cell-free assay, competition with immobilised ligand | 1 µM | 100%
COc1ccnn2ncc(-c3ccnc(N(C)C)n3)c12 | Epidermal growth factor receptor (EGFR, Homo sapiens, UniProt P00533, G719C) | binding | 1 µM | 92%
O=C(NCCCN1CCOCC1)c1ccc(Nc2nccc(-c3cc4ccccc4s3)n2)cc1 | EGFR G719S | binding, competition with immobilised ligand | 1 µM | 100%
C[C@H]1CCN(c2nccc(-c3cnn4ncccc34)n2)C1 | EGFR del752-759 | binding | 1 µM | 97%
O=C(Nc1cccnn1)N1CC(C/C=C/c2cncc(Oc3ccc(C(F)(F)F)cn3)n2)C1 | Epidermal growth factor receptor (EGFR, Homo sapiens, UniProt P00533, del747-750/T751S) | cell-free assay, competition with immobilised ligand | 1 µM | 100%
CN(c1nccc(-c2cnn3ncccc23)n1)C1CC1 | EGFR | binding | 1 µM | 100%
O=C(Nc1c[nH]nc1C(=O)NC1CCNCC1)c1cc(F)cc(F)c1 | EGFR L858R | binding, competition with immobilised ligand | 1 µM | 90%
O=C(c1ccc(Nc2ncc(Cl)c(-c3ccc(Cl)s3)n2)cc1)N1CCC(N2CCCC2)CC1 | EGFR A750P/del747-749 | binding, competition with immobilised ligand | 1 µM | 72%
Nc1cnc(N2CCc3cc(S(=O)(=O)Nc4c(F)cc(Cl)cc4F)cc(N4CCCC4=O)c32)nc1 | EGFR | cell-free assay, competition with immobilised ligand | 1 µM | 82%
O=C(c1ccc(Nc2ncc(Cl)c(-c3cc4ccccc4s3)n2)cc1)N1CCC(N2CCCC2)CC1 | EGFR T790M | binding, competition with immobilised ligand | 1 µM | 58%
O=C(Nc1ccc(Oc2ccc(F)cc2)cc1)N1CCc2ncccc2[C@H]1c1ccc(F)cc1 | EGFR T790M | cell-free assay, competition with immobilised ligand | 1 µM | 87%
N[C@@H]1CCN(c2nccc(-c3cnn4ncccc34)n2)C1 | Epidermal growth factor receptor (EGFR, Homo sapiens, UniProt P00533, L858R/T790M) | binding | 1 µM | 100%
CCS(=O)(=O)c1cc2cc(C[C@](O)(CC(C)(C)c3ccc(F)cc3C(N)=O)C(F)(F)F)[nH]c2cn1 | EGFR T790M | cell-free assay, competition with immobilised ligand | 1 µM | 78%
CCN1CCN(Cc2ccc(C(=O)Nc3ccc(C)c(Oc4ccc5c(c4)CC(=O)N5)c3)cc2C(F)(F)F)CC1 | EGFR L861Q | binding, competition with immobilised ligand | 1 µM | 77%
